OX1R antag-1: human HCRTR1 antagonism. inhibition, % at 5 µM. actives 0.43% (n = 330,000). CHO/OX1R cells, Fluo-8 calcium fluorescence, orexin A;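 active = inhibition above its plate's threshold, mean inhibition of all tested compounds on the plate plus 3 SD, cut at about 37% in these data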;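 also: 0% = orexin A challenge wells and 100% = SB-334867-A antagonist wells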
TAAR1 agonist: agonists of human TAAR1; Q96RJ0; CHO RD-HGA16 TAAR1, Fluo-8 calcium fluorescence; vehicle wells 0%, saturating PEA agonist 100%; actives 0.99% (n = 360,000); AID 624467; activation, % at 3 µM;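 active = activation above the mean activation of all test compounds in the run plus 3 SD, cut at about 38% in these data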
Target sequence (Q96RJ0 whole entry, looked up): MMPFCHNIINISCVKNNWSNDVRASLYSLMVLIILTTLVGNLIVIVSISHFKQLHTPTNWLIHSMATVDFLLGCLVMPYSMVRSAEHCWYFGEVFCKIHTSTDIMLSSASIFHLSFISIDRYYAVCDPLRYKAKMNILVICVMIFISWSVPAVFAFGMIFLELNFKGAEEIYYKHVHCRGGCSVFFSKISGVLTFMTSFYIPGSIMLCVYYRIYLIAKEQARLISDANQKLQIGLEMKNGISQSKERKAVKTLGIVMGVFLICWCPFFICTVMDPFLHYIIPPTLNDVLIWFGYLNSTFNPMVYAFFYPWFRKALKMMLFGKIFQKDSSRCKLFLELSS
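Test system: RD-HGA16 (CHO) cells co-expressing Gα16 and hTAAR1; dosing: one-point dosing at 3 µM (nominal); timing: 17-24 h seeding, 75 min 37 °C dye, 30 min RT; signal: kinetic Fluo-8 calcium fluorescence; read-out basis: % activation relative to PEA EC100 response; controls: DMSO and PEA EC100; replicates: n 1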
TAAR1 antagonist: antagonists of human TAAR1; actives 1.5% (n = 360,000); CHO RD-HGA16 TAAR1, Fluo-8 calcium fluorescence, antagonist; inhibition, % at 3 µM;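 active = inhibition above a per-plate cutoff, the mean inhibition of test compounds on that plate plus 3 SD, cut at about 49% in these data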;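 also: 0% = DMSO plus EC80 beta-PEA response and 100% = DMSO alone without agonist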
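Assay system: RD-HGA16 CHO cells with stable hTAAR1 and Gα16 / Reagent: EC80 β-phenethylamine stimulus / Doses: 3 µM, single point / Timing: dye loading 75 min at 37 °C, then 30 min room temperature / Measured by: Fluo-8 intracellular calcium dye fluorescence, real-time kinetic reads / Controls: vehicle wells and EC80 agonist wells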
OX1R antag-2: blocks the human orexin 1 receptor; OX1R-expressing cells, FRET antagonist read-out; inhibition, % at 6.6 µM; O43613; actives 1.8% (n = 330,000); in the data active = inhibition mostly above about 38%, no sharp cut-off; inactive = mostly below about 40%;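 also: 0% = agonist challenge alone and 100% = reference antagonist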
CHO parental Ca: signal in parental CHO cells, OX1R antagonist counter-screen; inhibition, % at 5.6 µM; actives 0.63% (n = 330,000); parental CHO-K1, ATP-induced calcium, Fluo-8 fluorescence;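 active = inhibition above that plate's mean sample inhibition plus 3 SD, cut at about 26% in these data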;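 also: 0% = ATP-challenged DMSO wells and 100% = DMSO wells without ATP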
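Material: Parental CHO cells | Reagent: ATP | Compound dosing: Single nominal dose of 5.6 µM per compound | Detection: Intracellular calcium via Fluo-8 no-wash fluorescent dye | Read-out: % inhibition of ATP-induced calcium mobilization | Benchmarks: Low control ATP plus DMSO, high control DMSO only | Replicates: Singlicate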
TAAR1 nonsel count: nonselective antagonism, TAAR1 counter-screen; shares compounds with TAAR1 antagonist; counterscreen cell line, calcium fluorescence, antagonist mode; inhibition, % at 3 µM; actives 77% (n = 2,400); in the data active = inhibition above about 22%;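 also: CHO-Ga16 host cells stimulated with ATP at an EC80 level; 0% = agonist EC80 plus vehicle and 100% = vehicle without agonist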
TAAR1 ant conf: confirmation of human TAAR1 antagonists. TAAR1-expressing cells, fluorescence antagonist read-out. AID 651785. shares compounds with TAAR1 antagonist. inhibition, % at 3 µM. actives 40% (n = 2,400); in the data active = inhibition above about 49%;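 also: CHO-Ga16 host cells challenged with agonist PEA near its EC80; 0% = agonist at EC80 plus vehicle and 100% = vehicle with no agonist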
Ga16 ag counter: nonselective Ga16 agonism, counter-screen. shares compounds with TAAR1 antagonist. Ga16-expressing cells, calcium fluorescence, agonist counterscreen. activation, % at 3 µM. actives 18% (n = 2,400). AID 651953; in the data active = activation above about 12%;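 also: 0% = vehicle wells and 100% = saturating stimulus response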
TAAR1 ag count: TAAR1 agonism, antagonist counter-screen | shares compounds with TAAR1 antagonist | actives 2% (n = 2,400) | activation, % at 3 µM | hTAAR1 cell line, fluorescence activation, agonist mode | AID 651955; in the data active = activation above about 37%;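 also: CHO cells stably expressing TAAR1 with calcium dye readout; 0% = DMSO vehicle and 100% = full agonist response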
Active calls of the source: *; / = no result given. Only some compounds are listed: those with a hit (about 3.9% of all), similar ones and a draw of the others.

SMILES	OX1R antag-1	TAAR1 agonist	TAAR1 antagonist	OX1R antag-2	CHO parental Ca	TAAR1 nonsel count	TAAR1 ant conf	Ga16 ag counter	TAAR1 ag count
C=CCN1C[C@H](COC(=O)c2cccc(C)c2)Oc2cccc(F)c2S1(=O)=O	/	1	49*	/	/	38*	50*	7	6
Cc1nnc(NC(=O)CC(C)c2ccccc2)s1 (stereo unspecified)	-1	5	-13	19	-4	/	/	/	/
COc1cc(C(=O)OCCc2cc3ccccc3c(=O)o2)cc(OC)c1OC	7	9	65*	14	-23	27*	39	8	5
Cc1ccc(O)c(CNCCNCc2cc(C)ccc2O)c1	-23	21	9	20	-14	/	/	/	/
O[C@@H]1CN(Cc2ccc(-n3cccn3)cc2)CC[C@H]1N1CCN(c2ccccc2F)CC1	-16	3	2	9	14	/	/	/	/
O=C(Cc1c[nH]c2ccccc12)Nc1ccc(Nc2cccnc2)c(-c2ccc(Cl)c(Cl)c2)c1	/	11	71*	/	/	38*	56*	9	10
COc1cccc(OCc2cc(C(=O)N(Cc3ccccc3)CC3CC3)no2)c1	-11	2	54*	24	-10	28*	40	9	17
CCCCC(CC)CO (stereo unspecified)	-9	1	-24	7	-5	/	/	/	/
CCCCNC(=O)C(NC(=O)c1ccc(-c2ccccc2)cc1)C(=O)c1ccccc1 (stereo unspecified)	/	2	-9	/	/	/	/	/	/
N#C/C(=C\c1cc2ccccc2nc1N1CCOCC1)C(=O)Nc1ccc(N2CCOCC2)cc1	-27	13	59*	22	-6	30*	46	9	6
COc1cc(C)c(C(=O)Oc2cc(C)c(C(=O)O)c(O)c2C)c(O)c1C	-12	-3	80*	10	-4	48*	53*	0	-3
Cc1ccc(C)c(N2CCN(C(=O)CCc3nc(-c4ccccc4Cl)no3)CC2)c1	-15	3	59*	23	-23	26*	35	5	4
C[C@@H]1COc2cc(N3CCOCC3)ccc2S(=O)(=O)N1	/	2	-19	/	/	/	/	/	/
Cc1ccc(Nc2nc(NCc3cccs3)nc3ccsc23)c(C)c1	/	28	76*	/	/	57*	66*	18*	26
Cc1cccc(NC(=O)CN2C(=O)S/C(=C\c3ccc(O)c([N+](=O)[O-])c3)C2=O)c1	-9	3	-27	44	-11	/	/	/	/
c1ccc(CC2CCN(C(c3cccs3)c3nnnn3C3CCCC3)CC2)cc1 (stereo unspecified)	-10	0	-15	10	-12	/	/	/	/
CC(C)CCCN1C(Nc2ccccc2)=NC[C@@H]1CC(C)C	-24	12	-7	20	-20	/	/	/	/
CCOC(=O)c1sc(NC(=O)c2cccc(S(=O)(=O)N(CC)CC)c2)cc1C	-16	11	61*	27	-22	47*	63*	10	6
CC(C)C(=O)NC(=S)Nc1ccccc1N1CCN(C(=O)c2ccc(Cl)cc2)CC1	-30	17	81*	2	-25	38*	58*	14*	15
O=C(NCCc1ccccc1)c1cccc2c1C(=O)c1ccc(N3CCOCC3)cc1S2(=O)=O	-3	27	51*	9	-9	24*	43	10	10
CSCCC(c1nc2ccccc2[nH]1)n1c(-c2ccc3ncccc3c2)nc2ccccc21 (stereo unspecified)	/	10	-7	/	/	/	/	/	/
Cc1ccc(Cn2c(C)c(C(=O)NCc3cccs3)sc2=O)cc1	/	0	1	/	/	/	/	/	/
